Experimental data as given in ChEMBL document CHEMBL4371044, “Celastrol Promotes Weight Loss in Diet-Induced Obesity by Inhibiting the Protein Tyrosine Phosphatases PTP1B and TCPTP in the Hypothalamus” (J Med Chem, 2018).
The source made the active and inactive calls. The rule behind the calls is not given here.

Experiments:
Mus musculus [1] = experiment: Antiobesity activity in high fat diet-induced obese Ptpn2fl/fl null C57BL/6 mouse assessed as reduction in body weight at 100 ug/kg, ip for 10 consecutive days; type: functional, organism-based
Procedure, shortened: (§1)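 Male Ptpn1fl/fl, Ptpn2fl/fl or double-floxed mice: chow 8 weeks, then high-fat diet (45% energy from fat) 12 weeks. Bilateral intra-ARC stereotaxic injection of rAAV-CMV-Cre-GFP or rAAV-CMV-GFP, 100 nL/side. After 2 weeks recovery, vehicle or 100 μg/kg ip daily at 6 pm for 10 days; body weight tracked; two-way repeated-measures ANOVA with Tukey test; means ± SEM.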

Mus musculus [2] = experiment: Antiobesity activity in high fat diet-induced obese Ptpn2fl/fl null C57BL/6 mouse assessed as hypophagia at 100 ug/kg, ip for 10 consecutive days; type: functional, organism-based
[3] = biological target: T1, Tyrosine-protein phosphatase non-receptor type 1 (Homo sapiens, UniProt P18031); experiment: Inhibition of human N-terminal His6-tagged PTP1B catalytic domain (1 to 393 residues) expressed in Escherichia coli strain Rosetta2 (DE3) using DiFMUP as substrate preincubated for 10 mins followed by substrate addition and measured after 10 mins by fluorescence assay
T1 sequence (P18031 whole entry): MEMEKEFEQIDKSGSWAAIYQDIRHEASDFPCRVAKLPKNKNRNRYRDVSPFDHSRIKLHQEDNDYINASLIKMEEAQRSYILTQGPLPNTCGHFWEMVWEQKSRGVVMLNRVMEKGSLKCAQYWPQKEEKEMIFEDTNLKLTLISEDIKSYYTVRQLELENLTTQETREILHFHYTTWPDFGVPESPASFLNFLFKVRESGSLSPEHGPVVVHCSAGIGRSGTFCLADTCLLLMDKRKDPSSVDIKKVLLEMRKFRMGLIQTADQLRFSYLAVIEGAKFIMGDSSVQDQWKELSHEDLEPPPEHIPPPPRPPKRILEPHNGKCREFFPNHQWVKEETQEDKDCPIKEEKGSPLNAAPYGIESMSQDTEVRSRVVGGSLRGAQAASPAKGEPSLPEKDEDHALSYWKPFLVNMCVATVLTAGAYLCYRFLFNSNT
Procedure, shortened: (§2)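 Tag-cleaved, SEC-purified enzyme at 1 nM, preincubated 10 min with compound at 15 concentrations from 0–500 μM (5% DMSO final) in 25 mM Bis-Tris propane pH 7.5, 50 mM NaCl, 2 mM EDTA. DiFMUP added at each construct's Km (10, 7, 10, 9 μM for PTP1B1−298, PTP1B1−393, TCPTP1−296, TCPTP1−336). Read ex 358/em 455 nm continuously 10 min at 37 °C; triplicate; log(inhibitor)-response fit.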

[4] = biological target: T2, Tyrosine-protein phosphatase non-receptor type 2 (Homo sapiens, UniProt P17706); experiment: (§3) Inhibition of human N-terminal His6-tagged TCPTP catalytic domain (1 to 296 residues) expressed in Escherichia coli strain Rosetta2 (DE3) using DiFMUP as substrate preincubated for 10 mins followed by substrate addition and measured after 10 mins by fluorescence assay; procedure, shortened: as §2
T2 sequence (P17706 whole entry): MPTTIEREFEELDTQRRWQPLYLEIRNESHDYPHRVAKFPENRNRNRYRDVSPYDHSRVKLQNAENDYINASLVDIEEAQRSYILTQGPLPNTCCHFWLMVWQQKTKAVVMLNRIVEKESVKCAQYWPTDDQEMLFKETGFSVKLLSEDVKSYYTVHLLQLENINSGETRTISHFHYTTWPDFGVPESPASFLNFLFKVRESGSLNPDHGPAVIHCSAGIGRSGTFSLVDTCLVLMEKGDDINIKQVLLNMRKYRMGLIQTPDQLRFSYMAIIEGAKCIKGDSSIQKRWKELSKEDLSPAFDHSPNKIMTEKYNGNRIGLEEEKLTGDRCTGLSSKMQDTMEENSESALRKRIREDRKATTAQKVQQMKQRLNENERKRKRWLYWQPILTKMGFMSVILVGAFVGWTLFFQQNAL

[5] = biological target: T3, Tyrosine-protein phosphatase non-receptor type 2 (Homo sapiens) (UniProt P17706); experiment: as §3, with “Non competitive inhibition” for “Inhibition”, “336” for “296”, “assay Michaelis-Menten plot analysis” for “assay”
T3 sequence (whole entry): T2 sequence (P17706 whole entry)

[6] = biological target: T4, Tyrosine-protein phosphatase non-receptor type 1 (Homo sapiens) (UniProt P18031); experiment: Inhibition of human N-terminal His6-tagged PTP1B catalytic domain (1 to 393 residues) expressed in Escherichia coli strain Rosetta2 (DE3) up to 500 uM using pNPP as substrate preincubated for 10 mins followed by substrate addition and measured after 10 mins by […]
T4 sequence (whole entry): T1 sequence (P18031 whole entry)

[7] = biological target: T1, Tyrosine-protein phosphatase non-receptor type 1; experiment: Binding affinity to human N-terminal His6-tagged PTP1B catalytic domain (1 to 298 residues) expressed in Escherichia coli strain Rosetta2 (DE3) assessed as dissociation rate constant […]
[8] = biological target: T4, Tyrosine-protein phosphatase non-receptor type 1 (Homo sapiens); experiment: Binding affinity to human N-terminal His6-tagged PTP1B catalytic domain (1 to 298 residues) expressed in Escherichia coli strain Rosetta2 (DE3) assessed as association half life using DiFMUP as substrate preincubated for 10 mins followed by substrate addition measured for 10 mins fluorescence assay
[9] = Inhibition of mouse LMPTP-A (1 to 158 residues) expressed in Escherichia coli strain BL21(DE3) using DiFMUP as substrate preincubated for 10 mins followed by substrate addition and measured after 10 mins by fluorescence assay
Procedure, shortened: (§4)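 Selectivity panel on enzymes expressed in E. coli BL21(DE3), purified by nickel affinity then size exclusion. DiFMUP fluorescence assay run as for PTP1B/TCPTP, with per-enzyme conditions in a supplementary table; nonlinear regression for IC50; three independent experiments.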

[10] = Inhibition of mouse LMPTP-B (1 to 158 residues) expressed in Escherichia coli strain BL21(DE3) using DiFMUP as substrate preincubated for 10 mins followed by substrate addition and measured after 10 mins by fluorescence assay; procedure, shortened: as §4
Mus musculus [11] = experiment: Antiobesity activity in high fat diet-induced obese Ptpn1fl/fl null C57BL/6 mouse treated with rAAV-CMV-Cre-GFP for deletion of TCPTP assessed as reduction in body weight at 100 ug/kg, ip for 10 consecutive days; type: functional, organism-based; procedure, shortened: as §1
Mus musculus [12] = experiment: Antiobesity activity in high fat diet-induced obese Ptpn1fl/fl null C57BL/6 mouse treated with rAAV-CMV-Cre-GFP for deletion of PTP1B and TCPTP assessed as reduction in body weight at 100 ug/kg, ip for 10 consecutive days; type: functional, organism-based
[13] = biological target: T4, Tyrosine-protein phosphatase non-receptor type 1 (Homo sapiens); experiment: Covalent binding to human N-terminal His6-tagged PTP1B catalytic domain (1 to 298 residues) expressed in Escherichia coli strain Rosetta2 (DE3) by mass spectrometry
Procedure, shortened: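 PTP1B at 2 mg/mL incubated 30 min with or without compound (1:5, 2% DMSO) in 50 mM Tris-HCl pH 7.5, 75 mM NaCl; C4 ZipTip cleanup; MALDI-TOF in CHCA matrix.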

[14] = biological target: T3, Tyrosine-protein phosphatase non-receptor type 2 (Homo sapiens); experiment: Inhibition of human N-terminal His6-tagged TCPTP catalytic domain (1 to 296 residues) expressed in Escherichia coli strain Rosetta2 (DE3) by NMR spectroscopy

With `CC1=C(O)C(=O)C=C2C1=CC=C1[C@@]2(C)CC[C@@]2(C)[C@@H]3C[C@](C)(C(=O)O)CC[C@]3(C)CC[C@]12C` [CELASTROL] the Activity (Mus musculus [1]) was “Active”, the inhibition (Mus musculus [2]) was “Active” and the IC50 [3] was 2.1 µM. For the same molecule, the IC50 [4] was 23 µM, the inhibition [5] was “Active” and the inhibition [6] was “Active”. For the same molecule, the koff [7] was 3.62 ×10⁻⁴ /s, the T1/2 [8] was 31.9 min and the IC50 [9] was 95.3 µM. For the same molecule, the IC50 [10] was > 500 µM, the Activity (Mus musculus [11]) was “inactive” and the Activity (Mus musculus [12]) was “inactive”. For the same molecule, the Activity [13] was “inactive” and the Activity [14] was “Active”.
